# Columns and labels:
# [1] = molecular target: Estrogen receptor (Homo sapiens) (UniProt Q92731+P03372)
# [2] = molecular target: T1, Mineralocorticoid receptor (Homo sapiens) (UniProt P08235); assay: Antagonist activity against Mineralocorticoid receptor; type: functional
# T1 sequence (whole entry): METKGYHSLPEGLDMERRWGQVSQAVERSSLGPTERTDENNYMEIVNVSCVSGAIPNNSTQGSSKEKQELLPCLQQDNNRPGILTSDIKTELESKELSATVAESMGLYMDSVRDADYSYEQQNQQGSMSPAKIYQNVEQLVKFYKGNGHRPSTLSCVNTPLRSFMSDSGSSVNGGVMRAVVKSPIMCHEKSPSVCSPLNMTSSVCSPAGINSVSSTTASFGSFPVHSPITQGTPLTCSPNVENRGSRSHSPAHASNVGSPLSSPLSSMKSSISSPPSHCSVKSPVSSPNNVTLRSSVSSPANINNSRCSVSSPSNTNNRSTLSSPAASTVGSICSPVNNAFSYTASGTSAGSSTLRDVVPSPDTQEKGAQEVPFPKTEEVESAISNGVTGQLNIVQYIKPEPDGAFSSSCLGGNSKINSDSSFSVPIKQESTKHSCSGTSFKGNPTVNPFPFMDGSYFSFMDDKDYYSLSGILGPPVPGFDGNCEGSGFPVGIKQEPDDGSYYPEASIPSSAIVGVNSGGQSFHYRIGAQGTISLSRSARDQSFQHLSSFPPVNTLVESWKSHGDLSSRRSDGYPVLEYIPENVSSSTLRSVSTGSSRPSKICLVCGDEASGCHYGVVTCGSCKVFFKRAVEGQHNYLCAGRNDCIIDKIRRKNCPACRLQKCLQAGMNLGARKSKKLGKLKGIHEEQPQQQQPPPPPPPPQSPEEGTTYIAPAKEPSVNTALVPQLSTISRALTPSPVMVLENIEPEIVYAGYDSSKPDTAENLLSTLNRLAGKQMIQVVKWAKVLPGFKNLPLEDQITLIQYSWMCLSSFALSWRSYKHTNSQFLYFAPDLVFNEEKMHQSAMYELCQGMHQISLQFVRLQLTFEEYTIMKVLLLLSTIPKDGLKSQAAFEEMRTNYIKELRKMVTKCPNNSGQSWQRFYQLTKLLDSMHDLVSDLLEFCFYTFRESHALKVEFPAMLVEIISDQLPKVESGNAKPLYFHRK
# How it was run: (§1)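 hMR antagonist cotransfection assay run with an EC50 concentration of aldosterone as agonist. Potency is the IC50. Efficacy is % of maximal inhibition. Values are the mean ± SEM of at least two independent experiments, or one experiment where marked.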
# [3] = molecular target: T2, Androgen receptor (Homo sapiens) (UniProt P10275)
# T2 sequence (whole entry): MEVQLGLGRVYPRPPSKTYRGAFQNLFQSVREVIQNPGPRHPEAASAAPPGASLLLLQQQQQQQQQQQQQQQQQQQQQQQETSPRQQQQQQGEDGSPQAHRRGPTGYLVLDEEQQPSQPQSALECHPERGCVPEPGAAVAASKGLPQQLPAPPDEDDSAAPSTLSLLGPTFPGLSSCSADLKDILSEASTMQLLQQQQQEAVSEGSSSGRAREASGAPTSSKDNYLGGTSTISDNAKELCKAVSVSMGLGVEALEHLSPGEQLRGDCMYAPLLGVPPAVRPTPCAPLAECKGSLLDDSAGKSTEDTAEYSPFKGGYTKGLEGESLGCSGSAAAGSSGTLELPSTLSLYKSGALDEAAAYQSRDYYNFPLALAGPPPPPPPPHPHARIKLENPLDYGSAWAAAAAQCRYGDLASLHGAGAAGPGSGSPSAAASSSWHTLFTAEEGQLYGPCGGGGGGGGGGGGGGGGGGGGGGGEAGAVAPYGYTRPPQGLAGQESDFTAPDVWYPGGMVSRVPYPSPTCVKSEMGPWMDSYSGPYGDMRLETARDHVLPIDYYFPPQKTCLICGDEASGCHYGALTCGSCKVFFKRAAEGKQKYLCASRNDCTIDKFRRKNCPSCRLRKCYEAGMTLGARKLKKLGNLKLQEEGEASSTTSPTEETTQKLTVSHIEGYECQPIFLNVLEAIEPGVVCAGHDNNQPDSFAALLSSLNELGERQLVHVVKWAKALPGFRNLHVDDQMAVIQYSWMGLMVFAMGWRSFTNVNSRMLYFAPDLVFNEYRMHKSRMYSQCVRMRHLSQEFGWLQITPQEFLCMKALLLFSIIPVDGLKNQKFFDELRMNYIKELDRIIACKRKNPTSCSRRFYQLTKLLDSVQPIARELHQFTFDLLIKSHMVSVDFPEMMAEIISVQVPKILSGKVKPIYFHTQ
# [4] = molecular target: T3, Glucocorticoid receptor (Homo sapiens) (UniProt P04150)
# T3 sequence (whole entry): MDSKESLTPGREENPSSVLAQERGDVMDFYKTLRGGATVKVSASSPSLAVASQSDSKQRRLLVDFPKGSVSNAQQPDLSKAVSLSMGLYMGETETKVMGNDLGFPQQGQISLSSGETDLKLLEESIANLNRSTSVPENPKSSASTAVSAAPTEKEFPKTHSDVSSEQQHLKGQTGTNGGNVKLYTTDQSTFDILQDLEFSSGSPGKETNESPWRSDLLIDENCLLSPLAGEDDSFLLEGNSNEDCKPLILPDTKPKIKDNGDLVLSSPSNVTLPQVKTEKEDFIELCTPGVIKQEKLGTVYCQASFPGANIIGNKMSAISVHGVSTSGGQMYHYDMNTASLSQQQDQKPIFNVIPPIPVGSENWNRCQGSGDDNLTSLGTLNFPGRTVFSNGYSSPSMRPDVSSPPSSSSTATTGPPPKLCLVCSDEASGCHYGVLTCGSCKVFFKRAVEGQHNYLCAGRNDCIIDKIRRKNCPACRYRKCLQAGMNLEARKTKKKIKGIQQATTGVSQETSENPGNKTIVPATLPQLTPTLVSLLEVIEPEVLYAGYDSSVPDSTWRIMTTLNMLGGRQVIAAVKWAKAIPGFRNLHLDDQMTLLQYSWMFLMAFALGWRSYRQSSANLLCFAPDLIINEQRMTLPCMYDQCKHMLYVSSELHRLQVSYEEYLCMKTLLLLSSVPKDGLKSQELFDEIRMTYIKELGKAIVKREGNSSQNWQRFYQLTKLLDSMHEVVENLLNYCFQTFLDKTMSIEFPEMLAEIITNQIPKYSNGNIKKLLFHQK
# [5] = molecular target: T4, Progesterone receptor (Homo sapiens, UniProt P06401); assay: In vitro antagonist activity against human progesterone receptor isoform B(hPR-B) in mammalian(CV-1) cells; type: functional, cell-based
# T4 sequence (P06401 whole entry): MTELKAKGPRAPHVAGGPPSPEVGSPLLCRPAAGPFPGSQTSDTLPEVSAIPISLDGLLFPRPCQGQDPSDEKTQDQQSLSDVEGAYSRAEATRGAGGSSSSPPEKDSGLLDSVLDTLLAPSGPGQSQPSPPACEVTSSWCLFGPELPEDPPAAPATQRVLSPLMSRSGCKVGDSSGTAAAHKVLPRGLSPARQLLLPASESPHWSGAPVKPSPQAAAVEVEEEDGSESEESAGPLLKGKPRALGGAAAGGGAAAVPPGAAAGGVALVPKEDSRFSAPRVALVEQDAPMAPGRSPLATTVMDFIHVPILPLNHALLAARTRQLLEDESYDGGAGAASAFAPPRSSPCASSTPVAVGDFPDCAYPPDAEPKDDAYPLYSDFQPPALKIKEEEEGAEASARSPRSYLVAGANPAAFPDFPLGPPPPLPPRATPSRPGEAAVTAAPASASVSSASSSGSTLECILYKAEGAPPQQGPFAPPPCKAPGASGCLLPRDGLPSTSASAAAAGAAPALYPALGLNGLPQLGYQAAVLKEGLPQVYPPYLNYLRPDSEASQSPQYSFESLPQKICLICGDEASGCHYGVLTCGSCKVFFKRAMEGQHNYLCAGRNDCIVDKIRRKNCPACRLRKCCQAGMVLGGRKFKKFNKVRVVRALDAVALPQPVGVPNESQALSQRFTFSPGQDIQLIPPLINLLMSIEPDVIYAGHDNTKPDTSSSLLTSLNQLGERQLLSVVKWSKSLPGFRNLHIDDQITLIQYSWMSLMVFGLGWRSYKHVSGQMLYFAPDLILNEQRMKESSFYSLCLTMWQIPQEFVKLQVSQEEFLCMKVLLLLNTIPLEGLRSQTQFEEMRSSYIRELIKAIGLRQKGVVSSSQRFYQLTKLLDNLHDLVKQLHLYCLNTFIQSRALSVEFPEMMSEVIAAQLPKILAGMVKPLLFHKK
# [6] = molecular target: T4, Progesterone receptor; assay: Binding affinity against Baculovirus-Expressed hPR-A
# [7] = molecular target: T1, Mineralocorticoid receptor (Homo sapiens); assay: Efficacy as percent inhibition of Mineralocorticoid receptor with aldosterone EC50
# How it was run: as §1
SMILES,Potency [1] [nM],Potency [2] [nM],Potency [3] [nM],Potency [4] [nM],IC50 [5] [nM],Ki [6] [nM],Efficacy [7] [%]
CC#C[C@]1(O)CC[C@H]2[C@@H]3CCC4=CC(=O)CCC4=C3[C@@H](c3ccc(N(C)C)cc3)C[C@@]21C,> 1000,> 1000,,,,,
CN(C)c1ccc([C@H]2C[C@]3(C)[C@@H](CC[C@]3(O)CCCO)[C@@H]3CCC4=CC(=O)CCC4=C32)cc1,,> 1000,269,27,,,
CC1=CC(C)(C)Nc2ccc(-c3ccccc3)cc21,,,,,783,133,
CC1=CC(C)(C)Nc2ccc(-c3cccc(C#N)c3)cc21,> 1000,> 1000,227,> 1000,38,19,94
CC1=CC(C)(C)Nc2ccc(-c3cc(F)cc([N+](=O)[O-])c3)cc21,,,,,70,5,
CC1=CC(C)(C)Nc2ccc(-c3cc(F)cc(C#N)c3)cc21,> 1000,> 1000,,> 1000,,,80
CC1=CC(C)(C)Nc2ccc(-c3cccc(F)c3)cc21,,,,,750,182,
CC1=CC(C)(C)Nc2ccc(-c3cc(F)cc(F)c3)cc21,,,,,79,10,
